Source: ChEMBL document CHEMBL1268908, “Design, synthesis, radiolabeling, and in vivo evaluation of carbon-11 labeled N-[2-[4-(3-cyanopyridin-2-yl)piperazin-1-yl]ethyl]-3-methoxybenzamide, a potential positron emission tomography tracer for the dopamine D(4) receptors” (J Med Chem, 2010)

What was measured:
Assay type in all cases: ADME, organism-based, Macaca mulatta
[1] = Biodistribution in rhesus monkey retina at 150.3 MBq, iv after 47 mins; conditions: in vivo
[2] = Biodistribution in rhesus monkey entorhinal cortex at 170.3 MBq, iv after 17 mins; conditions: in vivo, in the assay text read “150.3 MBq” for “170.3 MBq”
Method in brief: (§1)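 Single male rhesus monkey anesthetized with ketamine 10 mg/kg im, head fixed. Attenuation correction by 20 min 68Ge-68Ga transmission scan. [11C]-tracer in saline (pH 7.4) given iv, specific radioactivity 2.9 TBq/μmol at injection. Dynamic 3D PET emission scan over 90 min in frames of 0.5 to 5 min. MRI T1 images used to define VOIs. Uptake expressed as […].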

Hippocampus [3] = assay: Biodistribution in rhesus monkey hippocampus at 150.3 MBq, iv after 0.75 mins; conditions: in vivo, 45 s; method in brief: as §1
[4] = Biodistribution in rhesus monkey cerebellum at 150.3 MBq, iv after 0.25 mins; conditions: in vivo, 15 s
Method in brief: (§2)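 Male rhesus monkey under ketamine (10 mg/kg im) with head fixation. After a 20 min 68Ge-68Ga transmission scan, the [11C]-labelled tracer in saline (pH 7.4) was injected iv, at 2.9 TBq/μmol specific radioactivity at injection. A dynamic 3D PET scan followed over 90 min (6×0.5, 7×1, 20×2, 8×5 min frames). Regions were defined on T1-weighted 1.5 T MRI, and uptake is given as %ID/mL.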

[5] = Biodistribution in rhesus monkey cingulate cortex at 150.3 MBq, iv after 8.5 mins; conditions: in vivo; method in brief: as §1
[6] = Biodistribution in rhesus monkey entorhinal cortex at 150.3 MBq, iv after 1.75 mins; conditions: in vivo, 105 s; method in brief: as §1
[7] = Biodistribution in rhesus monkey retina at 150.3 MBq, iv after 3.5 mins; conditions: in vivo
Striatum [8] = assay: Biodistribution in rhesus monkey striatum at 150.3 MBq, iv after 1.75 mins; conditions: in vivo, 105 s
Striatum [9] = assay: Biodistribution in rhesus monkey striatum at 150.3 MBq, iv after 82.5 mins; conditions: in vivo, 1.375 h
[10] = Biodistribution in rhesus monkey occipital lobe at 150.3 MBq, iv after 4.5 mins; conditions: in vivo, 0.075 h
Method in brief: (§3)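 Male rhesus monkey under ketamine 10 mg/kg im, head fixed; 20 min 68Ge-68Ga transmission scan, then 90 min dynamic 3D PET (6×0.5, 7×1, 20×2, 8×5 min frames) after iv [11C]-labelled tracer in saline, specific radioactivity about 2.9 TBq/μmol at injection. Regions defined on T1-weighted MRI; uptake expressed as % injected dose per mL.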

Striatum [11] = assay: Biodistribution in rhesus monkey striatum at 150.3 MBq, iv after 27 mins; conditions: in vivo, 0.45 h
[12] = Biodistribution in rhesus monkey cingulate cortex at 150.3 MBq, iv after 4.5 mins; conditions: in vivo, 0.075 h; method in brief: as §2
Hippocampus [13] = assay: Biodistribution in rhesus monkey hippocampus at 150.3 MBq, iv after 13 mins; conditions: in vivo; method in brief: as §1
Striatum [14] = assay: Biodistribution in rhesus monkey striatum at 150.3 MBq, iv after 29 mins; conditions: in vivo
[15] = Biodistribution in rhesus monkey cingulate cortex at 150.3 MBq, iv after 67.5 mins; conditions: in vivo, 1.125 h; method in brief: as §1
[16] = Biodistribution in rhesus monkey retina at 150.3 MBq, iv after 7.5 mins; conditions: in vivo, 0.125 h
[17] = Biodistribution in rhesus monkey occipital lobe at 150.3 MBq, iv after 2.25 mins; conditions: in vivo, 135 s; method in brief: as §3
Striatum [18] = assay: Biodistribution in rhesus monkey striatum at 150.3 MBq, iv after 41 mins; conditions: in vivo
[19] = Biodistribution in rhesus monkey cingulate cortex at 150.3 MBq, iv after 23 mins; conditions: in vivo; method in brief: as §2
[20] = Biodistribution in rhesus monkey cerebellum at 150.3 MBq, iv after 0.75 mins; conditions: in vivo, 45 s; method in brief: as §2
Hippocampus [21] = assay: Biodistribution in rhesus monkey hippocampus at 150.3 MBq, iv after 11 mins; conditions: in vivo; method in brief: as §1
[22] = Biodistribution in rhesus monkey retina at 150.3 MBq, iv after 57.5 mins; conditions: in vivo
[23] = Biodistribution in rhesus monkey occipital lobe at 150.3 MBq, iv after 3.5 mins; conditions: in vivo; method in brief: as §3
Hippocampus [24] = assay: Biodistribution in rhesus monkey hippocampus at 150.3 MBq, iv after 4.5 mins; conditions: in vivo, 0.075 h; method in brief: as §3
Hippocampus [25] = assay: Biodistribution in rhesus monkey hippocampus at 150.3 MBq, iv after 3.5 mins; conditions: in vivo; method in brief: as §3
[26] = Biodistribution in rhesus monkey occipital lobe at 150.3 MBq, iv after 43 mins; conditions: in vivo
Method in brief: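 A male rhesus monkey was anaesthetised with ketamine 10 mg/kg im and placed in a head fixation device. A 20 min 68Ge-68Ga transmission scan was run for attenuation correction. Radiotracer in saline (pH 7.4) was given iv, about 52 pmol (18 ng), at 2.9 TBq/μmol at injection. A dynamic 3D PET scan followed for 90 min. Regional VOIs were defined on a T1-weighted MRI, with uptake expressed as %ID/mL.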

Hippocampus [27] = assay: Biodistribution in rhesus monkey hippocampus at 150.3 MBq, iv after 23 mins; conditions: in vivo; method in brief: as §1
[28] = Biodistribution in rhesus monkey entorhinal cortex at 150.3 MBq, iv after 25 mins; conditions: in vivo; method in brief: as §1
[29] = Biodistribution in rhesus monkey cerebellum at 150.3 MBq, iv after 3.5 mins; conditions: in vivo; method in brief: as §2
[30] = Biodistribution in rhesus monkey cingulate cortex at 150.3 MBq, iv after 5.5 mins; conditions: in vivo; method in brief: as §1
Striatum [31] = assay: Biodistribution in rhesus monkey striatum at 150.3 MBq, iv after 33 mins; conditions: in vivo, 0.55 h
[32] = Biodistribution in rhesus monkey retina at 150.3 MBq, iv after 6.5 mins; conditions: in vivo
[33] = Biodistribution in rhesus monkey cerebellum at 150.3 MBq, iv after 35 mins; conditions: in vivo; method in brief: as §2
Striatum [34] = assay: Biodistribution in rhesus monkey striatum at 150.3 MBq, iv after 6.5 mins; conditions: in vivo
[35] = Biodistribution in rhesus monkey cerebellum at 150.3 MBq, iv after 47 mins; conditions: in vivo; method in brief: as §2
Hippocampus [36] = assay: Biodistribution in rhesus monkey hippocampus at 150.3 MBq, iv after 43 mins; conditions: in vivo; method in brief: as §3
Hippocampus [37] = assay: Biodistribution in rhesus monkey hippocampus at 150.3 MBq, iv after 37 mins; conditions: in vivo; method in brief: as §3
[38] = Biodistribution in rhesus monkey cingulate cortex at 150.3 MBq, iv after 7.5 mins; conditions: in vivo, 0.125 h; method in brief: as §1
[39] = Biodistribution in rhesus monkey cingulate cortex at 150.3 MBq, iv after 82.5 mins; conditions: in vivo, 1.375 h; method in brief: as §1
Striatum [40] = assay: Biodistribution in rhesus monkey striatum at 150.3 MBq, iv after 15 mins; conditions: in vivo, 0.25 h
Hippocampus [41] = assay: Biodistribution in rhesus monkey hippocampus at 150.3 MBq, iv after 19 mins; conditions: in vivo; method in brief: as §1
Hippocampus [42] = assay: Biodistribution in rhesus monkey hippocampus at 150.3 MBq, iv after 77.5 mins; conditions: in vivo; method in brief: as §3
[43] = Biodistribution in rhesus monkey retina at 150.3 MBq, iv after 62.5 mins; conditions: in vivo
Hippocampus [44] = assay: Biodistribution in rhesus monkey hippocampus at 150.3 MBq, iv after 33 mins; conditions: in vivo, 0.55 h; method in brief: as §3
Hippocampus [45] = assay: Biodistribution in rhesus monkey hippocampus at 150.3 MBq, iv after 31 mins; conditions: in vivo; method in brief: as §3

`[11CH3]Oc1cccc(C(=O)NCCN2CCN(c3ncccc3C#N)CC2)c1` gave a Drug uptake [1] of 57.02 kBq/ml, a Drug uptake [2] of 20.28 kBq/ml and a Drug uptake (Hippocampus [3]) of 57.7053 kBq/ml. The Drug uptake [4] was 40.52 kBq/ml, the Drug uptake [5] was 30.4104 kBq/ml and the Drug uptake [6] was 39.28 kBq/ml. The Drug uptake [7] was 39.59 kBq/ml, the Drug uptake (Striatum [8]) was 56.85 kBq/ml and the Drug uptake (Striatum [9]) was 8.324 kBq/ml. The Drug uptake [10] was 33.71 kBq/ml, the Drug uptake (Striatum [11]) was 16.63 kBq/ml and the Drug uptake [12] was 39.8367 kBq/ml. The Drug uptake (Hippocampus [13]) was 23.13 kBq/ml, the Drug uptake (Striatum [14]) was 15.32 kBq/ml and the Drug uptake [15] was 9.959 kBq/ml. The Drug uptake [16] was 43.92 kBq/ml, the Drug uptake [17] was 44.53 kBq/ml and the Drug uptake (Striatum [18]) was 11.2 kBq/ml. It also gave a Drug uptake [19] of 17.4 kBq/ml, a Drug uptake [20] of 56.67 kBq/ml and a Drug uptake (Hippocampus [21]) of 27 kBq/ml. For the same compound, the Drug uptake [22] was 55.05 kBq/ml, the Drug uptake [23] was 37.15 kBq/ml and the Drug uptake (Hippocampus [24]) was 41.63 kBq/ml. It also gave a Drug uptake (Hippocampus [25]) of 43.93 kBq/ml, a Drug uptake [26] of 9.37 kBq/ml and a Drug uptake (Hippocampus [27]) of 17.98 kBq/ml. It also gave a Drug uptake [28] of 17.3 kBq/ml, a Drug uptake [29] of 38.562 kBq/ml and a Drug uptake [30] of 36.57 kBq/ml. For the same compound, the Drug uptake (Striatum [31]) was 14.6624 kBq/ml, the Drug uptake [32] was 44.54 kBq/ml and the Drug uptake [33] was 11.95 kBq/ml. For the same compound, the Drug uptake (Striatum [34]) was 36.37 kBq/ml, the Drug uptake [35] was 10.15 kBq/ml and the Drug uptake (Hippocampus [36]) was 10.83 kBq/ml. For the same compound, the Drug uptake (Hippocampus [37]) was 12.43 kBq/ml, the Drug uptake [38] was 32.75 kBq/ml and the Drug uptake [39] was 9.311 kBq/ml. It also gave a Drug uptake (Striatum [40]) of 21.63 kBq/ml, a Drug uptake (Hippocampus [41]) of 18.77 kBq/ml and a Drug uptake (Hippocampus [42]) of 8.119 kBq/ml. For the same compound, the Drug uptake [43] was 54.08 kBq/ml, the Drug uptake (Hippocampus [44]) was 13.18 kBq/ml and the Drug uptake (Hippocampus [45]) was 14.91 kBq/ml.
